Source: publication PMC3314378 (Journal of Medicinal Chemistry, 2011)
pIC50: −log10 of the molar value. Each block holds one compound with its values, some of them ahead of it.

Tests used:
[1] = test system: 8-Br-cAMP-induced renal cyst growth in E13.5 embryonic kidneys; conditions: read-out: IC50 for inhibition of cyst growth; embryonic kidney culture; cited from earlier work
[2] = In vitro metabolic stability in hepatic microsomes; format: in vitro ADME, rat; conditions: for metabolic stability in hepatic microsomes: presence of NADPH
Summary of the method: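 Test compound (5 μM) incubated at 37 °C for specified times with rat liver microsomes (1 mg protein/ml) in 100 mM potassium phosphate buffer with NADPH 0 or 1 mM. Chilled, extracted with ice-cold ethyl acetate, dried under nitrogen, redissolved in acetonitrile:water 3:1 with 0.1% formic acid. Analysed by reverse-phase C18 LC (5–95% acetonitrile gradient, 16 min) and electrospray MS, scanning 150–1500 Da.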

[3] = target: human wildtype CFTR (Homo sapiens, UniProt P13569); test: Fluorescence plate-reader assay of CFTR-mediated iodide influx; format: cell-based
human wildtype CFTR, sequence (P13569 whole entry): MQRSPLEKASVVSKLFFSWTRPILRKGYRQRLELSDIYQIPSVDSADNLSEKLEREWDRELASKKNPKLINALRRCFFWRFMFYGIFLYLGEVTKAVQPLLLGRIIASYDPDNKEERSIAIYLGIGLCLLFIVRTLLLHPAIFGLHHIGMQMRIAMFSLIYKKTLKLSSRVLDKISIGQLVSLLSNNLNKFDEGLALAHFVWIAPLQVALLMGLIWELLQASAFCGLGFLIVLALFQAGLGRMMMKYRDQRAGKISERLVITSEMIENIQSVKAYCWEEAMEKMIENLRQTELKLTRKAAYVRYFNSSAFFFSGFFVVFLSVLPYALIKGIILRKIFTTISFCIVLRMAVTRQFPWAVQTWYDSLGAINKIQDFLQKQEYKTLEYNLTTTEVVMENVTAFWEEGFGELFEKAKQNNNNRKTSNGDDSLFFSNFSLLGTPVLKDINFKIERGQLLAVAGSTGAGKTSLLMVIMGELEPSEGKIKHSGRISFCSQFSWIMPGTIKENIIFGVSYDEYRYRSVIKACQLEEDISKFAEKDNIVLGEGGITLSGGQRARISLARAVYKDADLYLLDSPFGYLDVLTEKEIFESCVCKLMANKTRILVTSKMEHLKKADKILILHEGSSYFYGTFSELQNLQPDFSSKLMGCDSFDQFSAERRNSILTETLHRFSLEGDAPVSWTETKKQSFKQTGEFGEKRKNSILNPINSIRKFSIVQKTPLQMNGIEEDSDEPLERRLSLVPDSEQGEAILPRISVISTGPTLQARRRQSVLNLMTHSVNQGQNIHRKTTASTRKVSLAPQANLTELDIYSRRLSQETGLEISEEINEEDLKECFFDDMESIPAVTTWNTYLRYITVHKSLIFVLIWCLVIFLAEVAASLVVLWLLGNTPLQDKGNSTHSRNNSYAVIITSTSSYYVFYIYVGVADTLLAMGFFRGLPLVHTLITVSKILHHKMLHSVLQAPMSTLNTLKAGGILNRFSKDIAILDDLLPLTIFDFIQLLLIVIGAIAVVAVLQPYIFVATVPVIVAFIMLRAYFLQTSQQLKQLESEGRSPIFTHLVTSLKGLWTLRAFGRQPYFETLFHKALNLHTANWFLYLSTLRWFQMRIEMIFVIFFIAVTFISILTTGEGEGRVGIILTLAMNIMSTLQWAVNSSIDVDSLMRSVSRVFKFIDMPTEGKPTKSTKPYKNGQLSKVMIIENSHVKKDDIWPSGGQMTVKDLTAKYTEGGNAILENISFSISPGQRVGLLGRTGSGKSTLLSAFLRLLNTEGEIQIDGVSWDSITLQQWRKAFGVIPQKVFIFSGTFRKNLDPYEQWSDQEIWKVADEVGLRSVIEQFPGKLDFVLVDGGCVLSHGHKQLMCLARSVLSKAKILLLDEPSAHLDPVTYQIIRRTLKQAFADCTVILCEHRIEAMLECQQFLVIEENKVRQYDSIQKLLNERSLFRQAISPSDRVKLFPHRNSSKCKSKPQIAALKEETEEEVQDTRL
Summary of the method: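 FRT cells co-expressing human wild-type CFTR and YFP-H148Q were plated at 20,000 cells/well in Coon's modified F12 with 10% FBS and assayed 48 h later. After PBS washes, test compound was added for 45 min, then forskolin/IBMX/apigenin cocktail for 15 min. Fluorescence was read 2 s baseline, then 10 s after adding PBS with iodide replacing 137 mM chloride. Initial iodide influx rate by non-linear regression; n=4, S.E.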

[4] = test system: 8-Br-cAMP-induced renal cyst growth in E13.5 embryonic kidneys; test: Embryonic kidney organ culture model of PKD; set-up: species or system mouse
Summary of the method: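 Mouse E13.5 metanephroi on porous culture inserts in DMEM/Ham's F-12 with L-glutamine, HEPES, insulin, transferrin, selenium, prostaglandin E, T3 and antibiotics. Kept at 37 °C in humidified CO2 for up to 8 days. Medium with 100 μM 8-Br-cAMP, with or without test compound (0, 0.1 or 1 μM), replaced every 12 h. Kidneys photographed by transmitted light at 520 nm; percentage cyst area = total cyst area / total kidney area.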

[5] = target: CFTR (Homo sapiens, UniProt P13569); test: Short-circuit current analysis of CFTR inhibition in CFTR-expressing FRT cells; format: cell-based
CFTR, sequence (P13569 whole entry): as above
Summary of the method: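 Ussing chamber short-circuit current on CFTR-expressing FRT cell inserts under voltage clamp. Apical buffer 75 mM NaCl + 75 mM Na gluconate, basolateral 150 mM NaCl, pH 7.3, giving a transepithelial chloride gradient. Basolateral membrane permeabilized with 250 μg/mL amphotericin B. CFTR activated with forskolin (20 μM), then serial additions of increasing test compound concentrations, with current recorded continuously.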

SMILES: Cc1ccc(C2c3c4c(c(-c5ccccc5)n3-c3ccccc3N2C)c(=O)n(C)c(=O)n4C)o1 (stereo not drawn) [Compound 13]
CFTR inhibition activity [3]: weakly active

SMILES: Cn1c(=O)c2c(-c3ccccc3)n3c(c2n(C)c1=O)C(c1ccc(Br)o1)Nc1ccccc1-3 (stereo not drawn) [Compound 18]
metabolic stability in hepatic microsomes [2]: substantially more stable than 8

SMILES: CCOC(=O)c1ccc2c(c1)-n1c(-c3ccccc3)c3c(=O)n(C)c(=O)n(C)c3c1C(c1ccc(Br)o1)O2 (stereo not drawn) [Compound 40, Ethyl 6-(5-Bromofuran-2-yl)-7,9-dimethyl-8,10-dioxo-11-phenyl-7,8,9,10-tetrahydro-6H-benzo[b]pyrimido [4',5':3,4]pyrrolo[1,2-d][1,4]oxazine-2-carboxylate]
CFTR inhibition activity [3]: strongly inhibited CFTR

SMILES: Cn1c(=O)c2c(-c3ccccc3)n3c(c2n(C)c1=O)C(c1ccc(Br)o1)Oc1ccc(C(=O)O)cc1-3 (stereo not drawn) [Compound 42, 6-(5-Bromofuran-2-yl)-7,9-dimethyl-8,10-dioxo-11-phenyl-7,8,9,10-tetrahydro-6H-benzo[b]pyrimido [4',5':3,4]pyrrolo [1,2-d][1,4]oxazine-2-carboxylic acid]
improvement of potency for inhibition of renal cystogenesis ex vivo over 8 [4]: > 5 fold
improvement of metabolic stability compared to 8 ([2]; hepatic microsomes): > 10 fold
metabolic stability in hepatic microsomes [2]: excellent stability
extent of CFTR inhibition [5]: fully inhibited CFTR

Now from value to compound, other results behind:

loss in hepatic microsomes in the absence of NADPH ([2]; absence of NADPH (data not shown)): No loss
metabolic stability in hepatic microsomes [2]: poor metabolic stability
SMILES: Cc1ccc(C2Nc3ccccc3-n3c(-c4ccccc4)c4c(=O)n(C)c(=O)n(C)c4c32)o1 (stereo not drawn) [Compound 8, 7,9-Dimethyl-11-phenyl-6-(5-methylfuran-2-yl)-5,6-dihydro-pyrimido-[4',5'-3,4]pyrrolo[1,2-a]quinoxaline-8,10-(7H,9H)-dione]
pIC50 [1]: < 6.30

metabolic stability in hepatic microsomes [2]: better stability than 8
SMILES: Cn1c(=O)c2c(-c3ccccc3)n3c(c2n(C)c1=O)C(c1ccc(Br)o1)Oc1ccccc1-3 (stereo not drawn) [Compound 31]

metabolic stability in hepatic microsomes [2]: excellent metabolic stability
SMILES: Cn1c(=O)c2c(-c3ccccc3)n3c(c2n(C)c1=O)C(c1ccc(Br)o1)Oc1ccc([N+](=O)[O-])cc1-3 (stereo not drawn) [Compound 36]
